Source: ChEMBL document CHEMBL4261518, “Side chain-functionalized aniline-derived ursolic acid derivatives as multidrug resistance reversers that block the nuclear factor-kappa B (NF-κB) pathway and cell proliferation” (Medchemcomm, 2017)

How the values were obtained:
[1] = test system: MGC-803; assay: Cytotoxicity against human MGC803 cells after 48 hrs by MTT assay; type: functional, cell-based; conditions: MGC-803, 48 h
Summary of the method: (§1)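 Cells grown overnight in DMEM + 10% FBS at 37 °C under 5% CO2, then given a range of compound concentrations for 48 h. MTT added for about 4 h, medium replaced by DMSO, absorbance read at 570/630 nm. IC50 reported as mean ± SD of five independent experiments.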

[2] = Cytotoxicity against human SPCA2 cells after 48 hrs by MTT assay; type: functional, cell-based; conditions: SPCA2, 48 h; summary of the method: as §1
[3] = test system: NCI-H460; assay: Cytotoxicity against human NCI-H460 cells after 48 hrs by MTT assay; type: functional, cell-based; conditions: NCI-H460, 48 h; summary of the method: as §1
[4] = test system: A549; assay: Cytotoxicity against human A549 cells after 48 hrs by MTT assay; type: functional, cell-based; conditions: A549, 48 h; summary of the method: as §1
[5] = test system: T-24; assay: Cytotoxicity against human T24 cells after 48 hrs by MTT assay; type: functional, cell-based; conditions: T-24, 48 h; summary of the method: as §1
[6] = test system: L02; assay: Cytotoxicity against human HL7702 cells after 48 hrs by MTT assay; type: cell-based; conditions: L02, 48 h; summary of the method: as §1
[7] = Inhibition of TNFalpha-induced NF-kB (unknown origin) activation expressed in human NCI-H460 cells after 7 hrs by luciferase reporter gene assay; type: cell-based; conditions: NCI-H460, 7 h
Summary of the method: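 NCI-H460 cells transiently co-transfected with pNF-κB-Luc reporter and pSV-β-galactosidase internal control by lipofectamine. Medium changed after 6 h, then 6 h further culture. TNF-α (15 ng ml–1) plus compound given together for 7 h. Luciferase ratio to TNF-α-only cells, corrected for non-TNF background and viability. IC50 from sigmoidal variable-slope fit.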

[8] = Cytotoxicity against human NCI-H460/DOX cells after 48 hrs by MTT assay; type: functional, cell-based; conditions: NCI-H460, 48 h; summary of the method: as §1
[9] = Resistant factor, ratio of IC50 for human NCI-H460/DOX cells to IC50 for human NCI-H460 cells; type: functional
[10] = test system: HepG2; assay: Cytotoxicity against human HepG2 cells after 48 hrs by MTT assay; type: functional, cell-based; conditions: HepG2, 48 h; summary of the method: as §1
[11] = Cytotoxicity against human HepG2/DOX cells after 48 hrs by MTT assay; type: functional, cell-based; summary of the method: as §1
[12] = Resistant factor, ratio of IC50 for human HepG2/DOX cells to IC50 for human HepG2 cells; type: functional
[13] = test system: NCI-H460; assay: Cytotoxicity against human NCI-H460 cells harboring pNF-kB-Luc assessed as reduction in cell viability after 7 hrs by MTT assay relative to control; design: concentration or dose not given beside the values; conditions: nci-h460, 7 h

| IC50 [7] [µM] | SMILES | IC50 [1] [µM] | IC50 [2] [µM] | IC50 [3] [µM] | IC50 [4] [µM] | IC50 [5] [µM] | IC50 [6] [µM] | IC50 [8] [µM] | Ratio IC50 [9] | IC50 [10] [µM] | IC50 [11] [µM] | Ratio IC50 [12] | Activity [13] [%] |
| --- | --- | --- | --- | --- | --- | --- | --- | --- | --- | --- | --- | --- | --- |
| 7.13 | C[C@H]1[C@H](C)CC[C@]2(C(=O)Nc3ccccc3)CC[C@]3(C)C(=CC[C@@H]4[C@@]5(C)CCC(=O)C(C)(C)[C@@H]5CC[C@]43C)[C@H]12 | 15.1 | 13.5 | 12.9 | 16.3 | 13.6 | > 50 | 25.7 | 1.99 | 18.1 | 36.7 | 2.02 | < 5 |
| 5.43 | Cc1ccc(NC(=O)[C@]23CC[C@@H](C)[C@H](C)[C@H]2C2=CC[C@@H]4[C@@]5(C)CCC(=O)C(C)(C)[C@@H]5CC[C@@]4(C)[C@]2(C)CC3)cc1 | 18.6 | 17.3 | 11.9 | 17.9 | 20.1 | > 50 | 20.9 | 1.76 | 17.6 | 28.5 | 1.62 | < 5 |
| 2.33 | CC(=O)O[C@H]1CC[C@]2(C)[C@H]3CC=C4[C@@H]5[C@@H](C)[C@H](C)CC[C@]5(C(=O)Nc5ccccc5)CC[C@@]4(C)[C@]3(C)CC[C@H]2C1(C)C | 14.8 | 11.7 | 11.4 | 12.9 | 13.1 | > 50 | 17.2 | 1.52 | 12.6 | 27.4 | 2.17 | < 5 |
| 0.94 | C[C@H]1[C@H](C)CC[C@]2(C(=O)NCCN(C)C)CC[C@]3(C)C(=CC[C@@H]4[C@@]5(C)CCC(=O)C(C)(C)[C@@H]5CC[C@]43C)[C@H]12 | 7.35 | 6.91 | 4.35 | 6.01 | 6.35 | > 50 | 6.8 | 1.56 | 9.05 | 11.4 | 1.26 | < 5 |
| 8.04 | Cc1ccc(NC(=O)COC(=O)[C@]23CC[C@@H](C)[C@H](C)[C@H]2C2=CC[C@@H]4[C@@]5(C)CCC(=O)C(C)(C)[C@@H]5CC[C@@]4(C)[C@]2(C)CC3)cc1 | 16.6 | 15.6 | 10.9 | 13.1 | 15.7 | > 50 | 23.8 | 2.18 | 20.1 | 39.7 | 1.98 | < 5 |
| 2.26 | CC(=O)O[C@H]1CC[C@]2(C)[C@H]3CC=C4[C@@H]5[C@@H](C)[C@H](C)CC[C@]5(C(=O)Nc5ccc(C)cc5)CC[C@@]4(C)[C@]3(C)CC[C@H]2C1(C)C | 13.4 | 11.2 | 9.6 | 10.3 | 10.6 | > 50 | 13.5 | 1.4 | 12.5 | 20.4 | 1.63 | < 5 |
| 4.8 | CC(=O)O[C@H]1CC[C@]2(C)[C@H]3CC=C4[C@@H]5[C@@H](C)[C@H](C)CC[C@]5(C(=O)Nc5ccc(C)c(C)c5)CC[C@@]4(C)[C@]3(C)CC[C@H]2C1(C)C | 15 | 12.2 | 10.4 | 12.4 | 16.6 | > 50 | 18.9 | 1.81 | 17.4 | 26.2 | 1.51 | < 5 |
